Results from ChEMBL document CHEMBL1130149, “Medetomidine analogs as alpha 2-adrenergic ligands. 3. Synthesis and biological evaluation of a new series of medetomidine analogs and their potential binding interactions with alpha 2-adrenoceptors involving a "methyl pocket"” (J Med Chem, 1997).

Experiments:
[1] = target: T1, Adrenergic receptor alpha-2 (Rattus norvegicus, UniProt P22086+P19328+P22909); assay: Displacement of [3H]rauwolscine from Alpha-2 adrenergic receptor of rat brain membranes; format: cell membranes, Membrane
T1 sequence (P22086 whole entry): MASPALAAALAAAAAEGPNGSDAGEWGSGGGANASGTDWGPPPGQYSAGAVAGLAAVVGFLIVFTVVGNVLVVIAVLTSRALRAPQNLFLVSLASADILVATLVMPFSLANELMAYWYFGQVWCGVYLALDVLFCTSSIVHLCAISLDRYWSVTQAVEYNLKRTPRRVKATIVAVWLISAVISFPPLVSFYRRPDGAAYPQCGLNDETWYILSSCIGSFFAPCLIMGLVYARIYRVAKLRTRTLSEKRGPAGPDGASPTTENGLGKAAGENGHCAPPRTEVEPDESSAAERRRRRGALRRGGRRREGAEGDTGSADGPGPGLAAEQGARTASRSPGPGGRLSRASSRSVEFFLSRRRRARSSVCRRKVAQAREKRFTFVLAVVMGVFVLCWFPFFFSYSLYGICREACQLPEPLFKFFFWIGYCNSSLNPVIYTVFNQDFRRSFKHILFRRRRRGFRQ
T1 sequence (P19328 whole entry): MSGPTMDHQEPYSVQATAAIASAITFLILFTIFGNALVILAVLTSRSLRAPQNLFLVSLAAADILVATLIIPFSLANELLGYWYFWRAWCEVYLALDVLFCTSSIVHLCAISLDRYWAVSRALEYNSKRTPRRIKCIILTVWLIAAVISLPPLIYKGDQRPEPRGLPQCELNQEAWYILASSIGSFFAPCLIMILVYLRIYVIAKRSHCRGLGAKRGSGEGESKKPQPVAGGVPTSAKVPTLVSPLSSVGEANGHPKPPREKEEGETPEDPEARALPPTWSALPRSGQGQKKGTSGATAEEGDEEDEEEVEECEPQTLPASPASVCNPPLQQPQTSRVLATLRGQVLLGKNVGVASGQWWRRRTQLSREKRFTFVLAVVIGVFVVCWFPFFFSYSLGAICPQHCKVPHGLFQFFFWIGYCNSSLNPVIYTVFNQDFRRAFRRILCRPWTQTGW
T1 sequence (P22909 whole entry): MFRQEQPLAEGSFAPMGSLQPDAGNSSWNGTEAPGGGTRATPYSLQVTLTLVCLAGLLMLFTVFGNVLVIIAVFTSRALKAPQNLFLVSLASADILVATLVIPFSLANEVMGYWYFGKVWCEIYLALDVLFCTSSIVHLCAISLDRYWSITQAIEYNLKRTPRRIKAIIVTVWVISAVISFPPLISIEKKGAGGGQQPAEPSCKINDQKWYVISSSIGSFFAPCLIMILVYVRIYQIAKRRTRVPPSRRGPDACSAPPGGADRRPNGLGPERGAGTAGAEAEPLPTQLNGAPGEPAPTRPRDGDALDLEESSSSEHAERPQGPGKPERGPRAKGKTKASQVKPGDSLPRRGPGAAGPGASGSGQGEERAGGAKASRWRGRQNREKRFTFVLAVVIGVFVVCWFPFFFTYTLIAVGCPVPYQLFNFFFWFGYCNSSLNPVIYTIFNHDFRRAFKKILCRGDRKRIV
Outline: (§1)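 Rat brain membrane fractions incubated with 0.2 nM [3H]rauwolscine for α2 sites. Nonspecific binding defined with 10 μM phentolamine. IC50 (analog concentration reducing specific binding by 50%) converted to Ki by Ki = IC50(1 + [L]/Kd), where [L] is the radioligand concentration and Kd its equilibrium dissociation constant.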

[2] = target: T2, Adrenergic receptor alpha-1 (Rattus norvegicus, UniProt P15823+P23944+P43140); assay: Displacement of [3H]-prazosin from Alpha-1 adrenergic receptor of rat brain membranes; format: cell membranes, Membrane
T2 sequence (P15823 whole entry): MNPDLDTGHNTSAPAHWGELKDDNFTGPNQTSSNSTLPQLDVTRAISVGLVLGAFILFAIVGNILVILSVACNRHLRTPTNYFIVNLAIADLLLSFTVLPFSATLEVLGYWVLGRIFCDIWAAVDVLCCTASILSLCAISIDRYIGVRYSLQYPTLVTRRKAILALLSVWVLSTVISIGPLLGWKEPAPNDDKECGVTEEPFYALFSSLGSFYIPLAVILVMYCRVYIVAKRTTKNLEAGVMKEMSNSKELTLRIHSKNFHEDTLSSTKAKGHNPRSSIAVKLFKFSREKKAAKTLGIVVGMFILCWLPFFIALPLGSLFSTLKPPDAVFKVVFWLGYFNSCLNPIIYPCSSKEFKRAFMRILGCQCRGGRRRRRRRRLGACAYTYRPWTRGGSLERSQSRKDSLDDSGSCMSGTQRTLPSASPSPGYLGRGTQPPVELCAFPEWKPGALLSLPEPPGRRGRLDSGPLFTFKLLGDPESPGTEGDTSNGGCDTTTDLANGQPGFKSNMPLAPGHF
T2 sequence (P23944 whole entry): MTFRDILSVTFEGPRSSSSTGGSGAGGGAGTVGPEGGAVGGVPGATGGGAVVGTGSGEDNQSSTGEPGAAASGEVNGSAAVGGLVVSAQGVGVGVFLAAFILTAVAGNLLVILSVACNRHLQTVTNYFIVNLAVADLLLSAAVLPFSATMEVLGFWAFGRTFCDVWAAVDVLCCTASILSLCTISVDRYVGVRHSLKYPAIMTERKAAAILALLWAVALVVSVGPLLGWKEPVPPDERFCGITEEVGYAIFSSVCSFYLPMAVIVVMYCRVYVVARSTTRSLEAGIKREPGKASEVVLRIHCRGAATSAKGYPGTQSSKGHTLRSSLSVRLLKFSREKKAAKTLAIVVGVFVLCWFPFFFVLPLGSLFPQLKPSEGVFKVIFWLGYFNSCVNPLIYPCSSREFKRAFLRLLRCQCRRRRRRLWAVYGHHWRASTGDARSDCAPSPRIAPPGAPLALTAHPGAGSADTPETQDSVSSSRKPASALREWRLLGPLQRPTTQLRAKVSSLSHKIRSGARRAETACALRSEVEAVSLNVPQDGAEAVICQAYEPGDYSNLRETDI
T2 sequence (P43140 whole entry): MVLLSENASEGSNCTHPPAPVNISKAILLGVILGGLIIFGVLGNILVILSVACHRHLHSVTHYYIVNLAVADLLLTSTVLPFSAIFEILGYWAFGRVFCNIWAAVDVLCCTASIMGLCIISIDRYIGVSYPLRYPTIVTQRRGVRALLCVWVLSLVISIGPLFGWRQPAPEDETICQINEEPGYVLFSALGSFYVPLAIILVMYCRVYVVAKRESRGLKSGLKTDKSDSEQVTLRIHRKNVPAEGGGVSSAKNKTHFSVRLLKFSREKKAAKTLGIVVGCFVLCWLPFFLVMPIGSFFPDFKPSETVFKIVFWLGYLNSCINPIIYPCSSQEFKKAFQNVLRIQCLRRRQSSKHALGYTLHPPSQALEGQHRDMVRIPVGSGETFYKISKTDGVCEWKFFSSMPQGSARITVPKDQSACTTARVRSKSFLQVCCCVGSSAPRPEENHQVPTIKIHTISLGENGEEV
Outline: as §1, with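 “0.1” for “0.2”, “[3H]prazosin” for “[3H]rauwolscine”, “α1” for “α2”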

[3] = target: Adrenergic receptor alpha (Rattus norvegicus) (UniProt P15823+P23944+P43140+P22086+P19328+P22909); assay: Relative affinity for Alpha 2 over Alpha 1 adrenergic receptors; format: protein assay

Compound | Ki [1] [nM] | Ki [2] [nM] | Selectivity [3]
C1=C(c2c[nH]cn2)c2cccc(OCc3ccccc3)c2CC1 | 2670 | 8250 | 3.09
Cc1cc(C)c2c(c1)C(c1c[nH]cn1)CCC2 (stereo not given) | 103 | 131 | 1.27
Cc1cccc2c1CCCC2c1c[nH]cn1 (stereo not given) | 95 | 191 | 2.01
Cc1cccc2c1CCC=C2c1c[nH]cn1 | 31 | 992 | 32
Cc1cccc(C(C)c2c[nH]cn2)c1C (stereo not given) | – | – | 44.4
Cc1cccc2c1CCC2c1c[nH]cn1 (stereo not given) | 8.8 | 73 | 8.29
COc1ccc2c(c1)C(c1c[nH]cn1)CCC2 (stereo not given) | 201 | 1770 | 8.81
Oc1cccc2c1CCCC2c1c[nH]cn1 (stereo not given) | 63 | 126 | 2.01
Cc1cc(C)c2c(c1)C(c1c[nH]cn1)=CCC2 | 232 | 2960 | 12.8
COc1cccc2c1CCCC2c1c[nH]cn1 (stereo not given) | 98 | 243 | 2.48
COc1ccc2c(c1)CCCC2c1c[nH]cn1 (stereo not given) | 169 | 198 | 1.17
COc1ccc2c(c1)CCC=C2c1c[nH]cn1 | 580 | 1630 | 2.81
COc1cccc2c1CCC=C2c1c[nH]cn1 | 1420 | 2970 | 2.1
COc1ccc2c(c1)C(c1c[nH]cn1)=CCC2 | 1570 | 14200 | 9.03
